Assay results taken from ChEMBL document CHEMBL1155415, “Synthesis, characterization, and in vitro antimicrobial activities of 5-alkenyl/hydroxyalkenyl-2-phenylamine-1,3,4-oxadiazoles and thiadiazoles” (2010).
≈ marks a conversion by molar mass, not a printed value.

What was measured:
Assay type in all cases: functional
Pseudomonas aeruginosa [1] = assay: Antibacterial activity against Pseudomonas aeruginosa ATCC 27853 after 18 to 24 hrs
Aspergillus fumigatus [2] = assay: Ratio of MFC to MIC for Aspergillus fumigatus
How it was run: (§1)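 MFC: 0.1 ml from each MIC tube was spread on agar and colonies were counted after 48 h at 35 °C. MFC is the lowest concentration killing 99.9% of the inoculum. The MFC/MIC ratio was then calculated to classify activity as fungistatic or fungicidal.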

Candida albicans [3] = assay: Ratio of MFC to MIC for Candida albicans; how it was run: as §1
Escherichia coli [4] = assay: Antibacterial activity against Escherichia coli ATCC 25922 after 18 to 24 hrs
Staphylococcus aureus [5] = assay: Antibacterial activity against Staphylococcus aureus ATCC 25923 after 24 hrs by disc diffusion method
How it was run: (§2)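 Agar disc diffusion. A standard inoculum of […] c.f.u./ml (0.5 McFarland) was spread evenly on agar. 6 mm Whatman no. 1 paper discs, dry-heat sterilized (140 °C, 1 h), were soaked in test compound and placed on nutrient agar. Plates were inverted and incubated 24 h at 37 °C. Read-out: diameter of the inhibition zone.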

[6] = test system: Trichophyton mentagrophytes; assay: Antifungal activity against Trichophyton mentagrophytes after 48 hrs by disk diffusion method
How it was run: (§3)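 Agar well diffusion with compounds in DMSO. The dish was lawned with a saline spore suspension, excess decanted, and dried 1 h at 37 °C. Wells were punched. Read-out: inhibition zone in mm. Griseofulvin served as standard and DMSO as negative control.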

Candida albicans [7] = assay: Antifungal activity against Candida albicans after 48 hrs by two fold dilution technique
How it was run: (§4)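 Broth MIC. Broth with log two-fold serial dilutions of compound was inoculated with about 1.6 × 10⁴–6 × 10⁴ c.f.u./ml of fungus and incubated 48 h at 35 °C. MIC is the lowest concentration arresting fungal growth.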

Streptococcus pyogenes [8] = assay: Antibacterial activity against Streptococcus pyogenes after 24 hrs by two fold dilution technique
How it was run: (§5)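 Broth dilution MIC. Nutrient broth held log two-fold serial dilutions of compound and was inoculated with about 5 × 10⁵ c.f.u./ml of actively dividing bacteria. Incubation was 24 h at 37 °C, with growth checked visually and spectrophotometrically. MIC is the lowest concentration arresting growth.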

Talaromyces marneffei [9] = assay: Antifungal activity against Penicillium marneffei after 48 hrs by disk diffusion method; how it was run: as §3
Klebsiella pneumoniae [10] = assay: Antibacterial activity against Klebsiella pneumoniae after 24 hrs by disc diffusion method; how it was run: as §2
Talaromyces marneffei [11] = assay: Ratio of MFC to MIC for Penicillium marneffei; how it was run: as §1
Candida albicans [12] = assay: Antifungal activity against Candida albicans after 48 hrs by disk diffusion method; how it was run: as §3
Staphylococcus aureus [13] = assay: Antibacterial activity against Staphylococcus aureus ATCC 25923 after 24 hrs by two fold dilution technique; conditions: ATCC 25923, 24 h; how it was run: as §5
Escherichia coli [14] = assay: Antibacterial activity against Escherichia coli ATCC 25922 after 24 hrs by two fold dilution technique; conditions: ATCC 25922, 24 h; how it was run: as §5
[15] = test system: Trichophyton mentagrophytes; assay: Antifungal activity against Trichophyton mentagrophytes after 48 hrs by two fold dilution technique; how it was run: as §4
Klebsiella pneumoniae [16] = assay: Antibacterial activity against Klebsiella pneumoniae after 24 hrs by two fold dilution technique; how it was run: as §5
Streptococcus pyogenes [17] = assay: Antibacterial activity against Streptococcus pyogenes after 24 hrs by disc diffusion method; how it was run: as §2
Escherichia coli [18] = assay: Antibacterial activity against Escherichia coli ATCC 25922 after 24 hrs by disc diffusion method; how it was run: as §2
Pseudomonas aeruginosa [19] = assay: Antibacterial activity against Pseudomonas aeruginosa ATCC 27853 after 24 hrs by two fold dilution technique; conditions: ATCC 27853, 24 h; how it was run: as §5
Klebsiella pneumoniae [20] = assay: Antibacterial activity against Klebsiella pneumoniae after 18 to 24 hrs
Talaromyces marneffei [21] = assay: Antifungal activity against Penicillium marneffei after 48 hrs by two fold dilution technique; how it was run: as §4
Streptococcus pyogenes [22] = assay: Antibacterial activity against Streptococcus pyogenes after 18 to 24 hrs
Aspergillus fumigatus [23] = assay: Antifungal activity against Aspergillus fumigatus after 48 hrs by two fold dilution technique; how it was run: as §4
Staphylococcus aureus [24] = assay: Antibacterial activity against Staphylococcus aureus ATCC 25923 after 18 to 24 hrs
Pseudomonas aeruginosa [25] = assay: Antibacterial activity against Pseudomonas aeruginosa ATCC 27853 after 24 hrs by disc diffusion method; how it was run: as §2
Aspergillus fumigatus [26] = assay: Antifungal activity against Aspergillus fumigatus after 48 hrs by disk diffusion method; how it was run: as §3
[27] = test system: Trichophyton mentagrophytes; assay: Ratio of MFC to MIC for Trichophyton mentagrophytes; how it was run: as §1

Compound | MBC (Pseudomonas aeruginosa [1]) [µg/mL] | Ratio (Aspergillus fumigatus [2]) | Ratio (Candida albicans [3]) | MBC (Escherichia coli [4]) [µg/mL] | diameter of the inhibition zone (DIZ) (Staphylococcus aureus [5]) [mm] | diameter of the inhibition zone (DIZ) [6] [mm] | MFC (Candida albicans [7]) [µg/mL] | MIC (Candida albicans [7]) [µg/mL] | MIC (Streptococcus pyogenes [8]) [µg/mL] | diameter of the inhibition zone (DIZ) (Talaromyces marneffei [9]) [mm] | diameter of the inhibition zone (DIZ) (Klebsiella pneumoniae [10]) [mm] | Ratio (Talaromyces marneffei [11]) | diameter of the inhibition zone (DIZ) (Candida albicans [12]) [mm] | MIC (Staphylococcus aureus [13]) [µg/mL] | MIC (Escherichia coli [14]) [µg/mL] | MFC [15] [µg/mL] | MIC [15] [µg/mL] | MIC (Klebsiella pneumoniae [16]) [µg/mL] | diameter of the inhibition zone (DIZ) (Streptococcus pyogenes [17]) [mm] | diameter of the inhibition zone (DIZ) (Escherichia coli [18]) [mm] | also measured
CCCCCCC(O)C/C=C\CCCCCCCc1nnc(Nc2ccccc2)s1 (configuration not stated) | 12.5 (≈ 29.1 µM) | 4 | 2 | 12.5 (≈ 29.1 µM) | 21.6 | 18.9 | 25 (≈ 58.2 µM) | 12.5 (≈ 29.1 µM) | 6.25 (≈ 14.5 µM) | 15.1 | 22.7 | 2 | 25.1 | 6.25 (≈ 14.5 µM) | 6.5 (≈ 15.1 µM) | 25 (≈ 58.2 µM) | 12.5 (≈ 29.1 µM) | 6.25 (≈ 14.5 µM) | 22.9 | 25.5 | MIC (Pseudomonas aeruginosa [19]): 6.25 µg/mL (≈ 14.5 µM); MBC (Klebsiella pneumoniae [20]): 6.25 µg/mL (≈ 14.5 µM); MFC (Talaromyces marneffei [21]): 50 µg/mL (≈ 116 µM); MIC (Talaromyces marneffei [21]): 25 µg/mL (≈ 58.2 µM); MBC (Streptococcus pyogenes [22]): 12.5 µg/mL (≈ 29.1 µM); MFC (Aspergillus fumigatus [23]): 50 µg/mL (≈ 116 µM); MIC (Aspergillus fumigatus [23]): 12.5 µg/mL (≈ 29.1 µM); MBC (Staphylococcus aureus [24]): 12.5 µg/mL (≈ 29.1 µM); diameter of the inhibition zone (DIZ) (Pseudomonas aeruginosa [25]): 29.2 mm; diameter of the inhibition zone (DIZ) (Aspergillus fumigatus [26]): 22.4 mm
CCCCCCCC/C=C\CCCCCCCc1nnc(Nc2ccccc2)o1 | 50 (≈ 126 µM) | 2 | 4 | 50 (≈ 126 µM) | 15.3 | 20.2 | 25 (≈ 62.9 µM) | 6.25 (≈ 15.7 µM) | 25 (≈ 62.9 µM) | 15.9 | 14.9 | 4 | 26.1 | 12.5 (≈ 31.4 µM) | 12.5 (≈ 31.4 µM) | 25 (≈ 62.9 µM) | 12.5 (≈ 31.4 µM) | 12.5 (≈ 31.4 µM) | 15.6 | 17.5 | Ratio [27]: 2; MIC (Pseudomonas aeruginosa [19]): 12.5 µg/mL (≈ 31.4 µM); MBC (Klebsiella pneumoniae [20]): 50 µg/mL (≈ 126 µM); MFC (Talaromyces marneffei [21]): 25 µg/mL (≈ 62.9 µM); MIC (Talaromyces marneffei [21]): 6.25 µg/mL (≈ 15.7 µM); MBC (Streptococcus pyogenes [22]): 25 µg/mL (≈ 62.9 µM); MFC (Aspergillus fumigatus [23]): 12.5 µg/mL (≈ 31.4 µM); MIC (Aspergillus fumigatus [23]): 6.25 µg/mL (≈ 15.7 µM); MBC (Staphylococcus aureus [24]): 50 µg/mL (≈ 126 µM); diameter of the inhibition zone (DIZ) (Pseudomonas aeruginosa [25]): 19.3 mm; diameter of the inhibition zone (DIZ) (Aspergillus fumigatus [26]): 23.1 mm
CCCCCC[C@@H](O)C/C=C\CCCCCCCc1nnc(Nc2ccccc2)o1 | 50 (≈ 121 µM) | 4 | 4 | 25 (≈ 60.4 µM) | 20.2 | 17.5 | 100 (≈ 242 µM) | 25 (≈ 60.4 µM) | 6.25 (≈ 15.1 µM) | 13.9 | 19.7 | 8 | 23.3 | 6.25 (≈ 15.1 µM) | 6.25 (≈ 15.1 µM) | 50 (≈ 121 µM) | 12.5 (≈ 30.2 µM) | 6.25 (≈ 15.1 µM) | 21.2 | 22.8 | Ratio [27]: 4; MIC (Pseudomonas aeruginosa [19]): 6.25 µg/mL (≈ 15.1 µM); MBC (Klebsiella pneumoniae [20]): 6.25 µg/mL (≈ 15.1 µM); MFC (Talaromyces marneffei [21]): 100 µg/mL (≈ 242 µM); MIC (Talaromyces marneffei [21]): 12.5 µg/mL (≈ 30.2 µM); MBC (Streptococcus pyogenes [22]): 12.5 µg/mL (≈ 30.2 µM); MFC (Aspergillus fumigatus [23]): 50 µg/mL (≈ 121 µM); MIC (Aspergillus fumigatus [23]): 12.5 µg/mL (≈ 30.2 µM); MBC (Staphylococcus aureus [24]): 12.5 µg/mL (≈ 30.2 µM); diameter of the inhibition zone (DIZ) (Pseudomonas aeruginosa [25]): 25.6 mm; diameter of the inhibition zone (DIZ) (Aspergillus fumigatus [26]): 20.7 mm
